Where a SMILES comes first, the peptide text is derived from it. Bridges are numbered along the chain shown (N, C = ends). Roman numbers before positions name the chains, in order. [ ]: non-standard residue; d: D form. The star is where a group is joined. Quinoxaline2carbonyl = O=C(c1cnc2ccccc2n1)*; Quinaldoyl(3-OH) = O=C(c1nc2ccccc2cc1O)*; Quinaldoyl = O=C(c1ccc2ccccc2n1)*; NMeF = CN[C@@H](Cc1ccccc1)C(=O)O; NMeL = CN[C@@H](CC(C)C)C(=O)O; X1 = O=C(c1cc(=O)c2ccccc2o1)*; NMeA = CN[C@@H](C)C(=O)O; Orn = NCCC[C@H](N)C(=O)O; Dap = NC[C@H](N)C(=O)O; Sar = CNCC(=O)O
Columns and labels:
Assay type in all cases: functional
A549 = test: Cytotoxicity against human A549 cells after 72 hrs by SRB assay; details: A549, 72 h
Method in brief: (§1)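 SRB colorimetric growth assay: cells seeded at 5 × 10^3 cells/well in RPMI, grown drug-free 18 h to attach, then samples added (dissolved in DMSO–H2O 3:7) for 72 h exposure. Fixed with cold 50% TCA 60 min at 4 °C, stained with 0.4% SRB in 1% acetic acid 10 min at room temperature, washed, bound dye solubilized in Tris, absorbance read at 490 nm; GI50 derived.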

MDA-MB-231 = test: Cytotoxicity against human MDA-MB-231 cells after 72 hrs by SRB assay; details: MDA-MB-231, 72 h; method in brief: as §1
HT-29 = test: Cytotoxicity against human HT29 cells after 72 hrs by SRB assay; details: HT-29, 72 h; method in brief: as §1

Compound `CC(C)C[C@@H](C(=O)N[C@H]1CNC(=O)[C@H](Cc2ccccc2)N(C)C(=O)[C@H](CC(C)C)N(C)C(=O)[C@@H](NC(=O)[C@H](CC(C)C)N(C)C)CNC(=O)[C@H](Cc2ccccc2)N(C)C(=O)[C@H](CC(C)C)N(C)C1=O)N(C)C` has a GI50 (A549) of 2860 nM, a GI50 (MDA-MB-231) of 710 nM and a GI50 (HT-29) of 650 nM.
For `CC(C)C[C@@H](C(=O)N[C@H]1COC(=O)[C@H](Cc2ccccc2)N(C)C(=O)[C@H](CC(C)C)N(C)C(=O)[C@@H](NC(=O)[C@H](CC(C)C)N(C)C)COC(=O)[C@H](Cc2ccccc2)N(C)C(=O)[C@H](CC(C)C)N(C)C1=O)N(C)C`, the GI50 (A549) was 2900 nM, the GI50 (MDA-MB-231) was 1230 nM and the GI50 (HT-29) was 640 nM.
With `CC(C)C[C@H]1C(=O)NCCCC[C@H](NC(=O)c2ccc3ccccc3n2)C(=O)N(C)[C@@H](CC(C)C)C(=O)N(C)CC(=O)N(C)[C@@H](CC(C)C)C(=O)NCCCC[C@H](NC(=O)c2ccc3ccccc3n2)C(=O)N(C)[C@@H](CC(C)C)C(=O)N(C)CC(=O)N1C` (I: Quinaldoyl-K[NMeL][Sar][NMeL] / II: Quinaldoyl-K[NMeL][Sar][NMeL]; amide I:1-II:C, I:C-II:1) the GI50 (A549) was 3940 nM.
In the case of `CC(C)C[C@H]1C(=O)NC[C@H](NC(=O)c2ccc3ccccc3n2)C(=O)N(C)[C@@H](CC(C)C)C(=O)NCC(=O)N(C)[C@@H](CC(C)C)C(=O)NC[C@H](NC(=O)c2ccc3ccccc3n2)C(=O)N(C)[C@@H](CC(C)C)C(=O)NCC(=O)N1C` (I: Quinaldoyl-[Dap][NMeL]G[NMeL] / II: Quinaldoyl-[Dap][NMeL]G[NMeL]; amide I:1-II:C, I:C-II:1), the GI50 (A549) is reported as 1180 nM, the GI50 (MDA-MB-231) is reported as 550 nM and the GI50 (HT-29) is reported as 620 nM.
Work on `CC(C)C[C@H]1C(=O)N(C)CC(=O)N(C)[C@@H](C)C(=O)NC[C@H](NC(=O)c2ccc3ccccc3n2)C(=O)N(C)[C@@H](CC(C)C)C(=O)N(C)CC(=O)N(C)[C@@H](C)C(=O)NC[C@H](NC(=O)c2ccc3ccccc3n2)C(=O)N1C` (I: Quinaldoyl-[Dap][NMeL][Sar][NMeA] / II: Quinaldoyl-[Dap][NMeL][Sar][NMeA]; amide I:1-II:C, I:C-II:1) yielded a GI50 (MDA-MB-231) of 5340 nM and a GI50 (HT-29) of 3530 nM.
`CC(C)C[C@H]1C(=O)N(C)CC(=O)N(C)[C@@H](Cc2ccccc2)C(=O)NC[C@H](NC(=O)c2ccc3ccccc3n2)C(=O)N(C)[C@@H](CC(C)C)C(=O)N(C)CC(=O)N(C)[C@@H](Cc2ccccc2)C(=O)NC[C@H](NC(=O)c2ccc3ccccc3n2)C(=O)N1C` (I: Quinaldoyl-[Dap][NMeL][Sar][NMeF] / II: Quinaldoyl-[Dap][NMeL][Sar][NMeF]; amide I:1-II:C, I:C-II:1) showed a GI50 (A549) of 4160 nM and a GI50 (HT-29) of 4080 nM.
`CC(C)C[C@H]1C(=O)NC[C@H](NC(=O)c2ccc3ccccc3n2)C(=O)N(C)[C@@H](CC(C)C)C(=O)N(C)CC(=O)N(C)[C@@H](CC(C)C)C(=O)OC[C@H](NC(=O)c2ccc3ccccc3n2)C(=O)N(C)[C@@H](CC(C)C)C(=O)N(C)CC(=O)N1C` (I: Quinaldoyl-[Dap][NMeL][Sar][NMeL] / II: Quinaldoyl-S[NMeL][Sar][NMeL]; amide I:1-II:C; ester I:C-II:1) was tested, and the GI50 (A549) was 2760 nM, the GI50 (MDA-MB-231) was 1160 nM and the GI50 (HT-29) was 1230 nM.
`CC(C)C[C@H]1C(=O)NC[C@H](NC(=O)c2ccc3ccccc3n2)C(=O)N(C)[C@@H](CC(C)C)C(=O)N(C)CC(=O)N(C)[C@@H](CC(C)C)C(=O)NC[C@H](NC(=O)c2ccc3ccccc3n2)C(=O)N(C)[C@@H](CC(C)C)C(=O)N(C)CC(=O)N1C` (I: Quinaldoyl-[Dap][NMeL][Sar][NMeL] / II: Quinaldoyl-[Dap][NMeL][Sar][NMeL]; amide I:1-II:C, I:C-II:1) gave a GI50 (A549) of 570 nM, a GI50 (MDA-MB-231) of 640 nM and a GI50 (HT-29) of 500 nM.
In the case of `CC(C)C[C@H]1C(=O)NCCC[C@H](NC(=O)c2ccc3ccccc3n2)C(=O)N(C)[C@@H](CC(C)C)C(=O)N(C)CC(=O)N(C)[C@@H](CC(C)C)C(=O)NCCC[C@H](NC(=O)c2ccc3ccccc3n2)C(=O)N(C)[C@@H](CC(C)C)C(=O)N(C)CC(=O)N1C` (I: Quinaldoyl-[Orn][NMeL][Sar][NMeL] / II: Quinaldoyl-[Orn][NMeL][Sar][NMeL]; amide I:1-II:C, I:C-II:1), the GI50 (A549) is reported as 2940 nM, the GI50 (MDA-MB-231) is reported as 5800 nM and the GI50 (HT-29) is reported as 2440 nM.
With `CC(C)C[C@H]1C(=O)NC[C@H](NC(=O)c2cnc3ccccc3n2)C(=O)N(C)[C@@H](CC(C)C)C(=O)N(C)CC(=O)N(C)[C@@H](CC(C)C)C(=O)NC[C@H](NC(=O)c2cnc3ccccc3n2)C(=O)N(C)[C@@H](CC(C)C)C(=O)N(C)CC(=O)N1C` (I: Quinoxaline2carbonyl-[Dap][NMeL][Sar][NMeL] / II: Quinoxaline2carbonyl-[Dap][NMeL][Sar][NMeL]; amide I:1-II:C, I:C-II:1) the GI50 (A549) was 1410 nM, the GI50 (MDA-MB-231) was 1670 nM and the GI50 (HT-29) was 1230 nM.
Compound `CC(C)C[C@H]1C(=O)NC[C@H](NC(=O)c2cc(=O)c3ccccc3o2)C(=O)N(C)[C@@H](CC(C)C)C(=O)N(C)CC(=O)N(C)[C@@H](CC(C)C)C(=O)NC[C@H](NC(=O)c2cc(=O)c3ccccc3o2)C(=O)N(C)[C@@H](CC(C)C)C(=O)N(C)CC(=O)N1C` (I: X1-[Dap][NMeL][Sar][NMeL] / II: X1-[Dap][NMeL][Sar][NMeL]; amide I:1-II:C, I:C-II:1) has a GI50 (MDA-MB-231) of 2310 nM and a GI50 (HT-29) of 2910 nM.
Work on `CC(C)C[C@H]1C(=O)NC[C@H](NC(=O)c2nc3ccccc3cc2O)C(=O)N(C)[C@@H](CC(C)C)C(=O)N(C)CC(=O)N(C)[C@@H](CC(C)C)C(=O)NC[C@H](NC(=O)c2nc3ccccc3cc2O)C(=O)N(C)[C@@H](CC(C)C)C(=O)N(C)CC(=O)N1C` (I: {Quinaldoyl(3-OH)}-[Dap][NMeL][Sar][NMeL] / II: {Quinaldoyl(3-OH)}-[Dap][NMeL][Sar][NMeL]; amide I:1-II:C, I:C-II:1) yielded a GI50 (A549) of 2400 nM and a GI50 (HT-29) of 3430 nM.

Reference: ChEMBL document CHEMBL1150348, “Design and synthesis of FAJANU: a de novo C(2) symmetric cyclopeptide family” (2008)
